# Measurements published in publication PMC9057237 (RSC Advances, 2020).
# Assays:
# MTT cell viability assay = assay type: cell-based, rat; conditions: rat, RBL-2H3 cells
# Procedure, shortened: (§1)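 Cells grown in DMEM with 10% FBS, penicillin (100 U mL−1) and streptomycin (100 μg mL−1) at 37 °C under humidified 5% CO2. Pure compounds tested at 1 to 400 μM; viability read by MTT assay. Mean, n = 3, relative to untreated (DMSO) control.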
# neutrophil elastase (NE) = biological target: T1, neutrophil elastase (NE) (Homo sapiens, UniProt P08246); experiment: Cell-free elastase enzymatic activity assay; assay type: biochemical; conditions: read-out: Inhibition of elastase enzyme activity
# T1 sequence (P08246 30-247 limits assumed): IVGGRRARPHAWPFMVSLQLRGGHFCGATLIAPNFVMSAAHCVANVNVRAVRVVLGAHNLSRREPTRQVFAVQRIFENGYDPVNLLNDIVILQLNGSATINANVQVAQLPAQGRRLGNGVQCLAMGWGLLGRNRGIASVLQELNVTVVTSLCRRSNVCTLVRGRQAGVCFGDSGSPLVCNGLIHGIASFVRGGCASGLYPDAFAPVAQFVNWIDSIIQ
# Procedure, shortened: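 Neutrophils (6 × 10^5 cells per mL) preheated 5 min at 37 °C with CaCl2 (1 mM), primed with CB (1.5 μg mL−1) for 2 min, then fMLF (0.1 μM) to release elastase. Cell-free supernatant taken after centrifugation (1000g, 5 min, 4 °C), warmed to 37 °C and given test compound (10 μM) or DMSO for 2 min. MeO-Suc-Ala-Ala-Pro-Val-p-nitroanilide (100 μM) added for 10 min; A405 read. Mean ± S.E.M., n = 4; t-test.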
# human neutrophils [1] = experiment: Elastase release in fMLF/cytochalasin B-induced human neutrophils; assay type: cell-based; conditions: for inhibition at 10 µM / IC50: Homo sapiens, Neutrophil; for inhibition at 10 µM: read-out: Elastase release % Inhibition; for IC50: read-out: Elastase release IC50
# Procedure, shortened: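 Neutrophils isolated from venous blood of healthy adult volunteers aged 20–30 years. Release from activated cells measured with MeO-Suc-Ala-Ala-Pro-Val-p-nitroanilide as elastase substrate. Pure compounds tested at 0.3–10 μM. LY294002 as positive control. Mean ± S.E.M., n = 3–6, vs 0.1% DMSO control; IC50 is the concentration giving 50% inhibition.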
# human neutrophils [2] = experiment: Superoxide anion generation in fMLF/cytochalasin B-induced human neutrophils; assay type: cell-based; conditions: for IC50: read-out: Superoxide anion generation IC50
# Procedure, shortened: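 Human neutrophils taken from venous blood of healthy volunteers aged 20–30 years. Superoxide from activated cells measured as ferricytochrome c reduction. Pure compounds tested at 0.3–10 μM. Mean ± S.E.M., n = 3–6, vs 0.1% DMSO control; IC50 is the concentration giving 50% inhibition.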
# SARS-CoV-2 M^pro = conditions: read-out: M^pro inhibition IC50; cited from earlier work
# RBL-2H3 cells [3] = experiment: MTT cell viability assay; assay type: cell-based, rat; conditions: 100 μM; MTT
# Procedure, shortened: as §1
# RBL-2H3 cells [4] = experiment: A23187-induced degranulation; assay type: cell-based, rat; conditions: mean ± S.E.M.
# [5] = tested on: human neutrophil elastase; conditions: read-out: Human neutrophil elastase IC50; previous study; cited from earlier work
# RBL-2H3 cells [6] = experiment: Antigen-induced degranulation; assay type: cell-based, rat; conditions: for % Inhibition of antigen-induced degranulation: mean ± SEM
# [7] = Homo sapiens, Neutrophil, read-out: Superoxide anion generation % Inhibition
# [8] = at 10 μM, fMLF/CB-induced human neutrophils, mean ± S.E.M.
Compound,inhibition at 10 µM (neutrophil elastase (NE)),inhibition at 10 µM (human neutrophils [1]),IC50 (human neutrophils [1]),viability at 100 µM (MTT cell viability assay),inhibition at 10 µM (human neutrophils [2]; [7]),"IC50 (human neutrophils [2]; Homo sapiens, Neutrophil)",also measured
"CN1CCCC(n2nc(Cc3ccc(Cl)cc3)c3ccccc3c2=O)CC1 (stereo not drawn) [Azelastine, reference compound]",,,,,,,viability at 20 µM (MTT cell viability assay): > 90%
"COc1cc(O)c2c(=O)c(OC)c(-c3ccc(O)cc3)oc2c1 [Compound 7, kumatakenin]",20.3 to 27.1%,22.9 ± 4.29%,> 10 µM,> 90%,24.1 ± 2.75%,> 10 µM,
"COc1cc(O)c2c(=O)c(OC)c(-c3ccc(O)c(OC)c3)oc2c1 [Compound 9, pachypodol]",20.3 to 27.1%,31.6 ± 5.02%,> 10 µM,> 90%,67.5 ± 4.55%,6.07 ± 0.65 µM,
"O=c1c(-c2ccc(O)cc2)coc2cc(O)cc(O)c12 [Genistein, reference compound]",,31.6 ± 7.29%,16.3 ± 4.26 µM,,,1.52 ± 0.17 µM,inhibition at 3 µM (human neutrophils [2]; [7]): 67%
O=c1cc(-c2ccc(O)c(-c3c(O)cc(O)c4c(=O)cc(-c5ccc(O)cc5)oc34)c2)oc2cc(O)cc(O)c12 [amentoflavone],,,,,,,IC50 (SARS-CoV-2 M^pro): 8.3 µM
penduletin [Compound 8],,,,,,,"Elastase release % Inhibition (human neutrophils [1]; [8]): 33.00 ± 7.94%; % Viability, RBL-2H3 (RBL-2H3 cells [3]): >90%; % Inhibition of A23187-induced degranulation (RBL-2H3 cells [4]; 1 μM): 4.8 ± 3.9%; % Inhibition of A23187-induced degranulation (RBL-2H3 cells [4]; 10 μM): 25.1 ± 7.3%; Superoxide anion generation % Inhibition (human neutrophils [2]; [8]): 73.76 ± 5.24%; IC50 [5]: 65.4 µM; % Inhibition of antigen-induced degranulation (RBL-2H3 cells [6]; 1 μM): 33.9 ± 8.6 %; % Inhibition of antigen-induced degranulation (RBL-2H3 cells [6]; 10 μM): 85.8 ± 5.1 %; IC50 (RBL-2H3 cells [6]; read-out: Antigen-induced degranulation IC50): 3.8 µM"
